System: not listed separately
Assay: Drug uptake in C57BL/6 mouse brain at 10 mg/kg, ip measured after 2 hrs by LC-MS/MS analysis
Assay type: ADME, organism-based
Parameters: dose 10 mg/kg, route intraperitoneal
Conditions: read-out: Drug uptake
Outline: (§1)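 C57Bl6 mice (n = 3) given 10 mg/kg IP in 10:10:80 DMSO:Tween:water; blood and brain collected at 2 h. Plasma frozen at −80°C. Plasma and brain mixed with acetonitrile (1:5 v:v or w:v), brain probe-sonicated. Drug quantified by LC-MS/MS against standards in plasma or blank brain matrix.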

| concentration at 2 h | SMILES |
| --- | --- |
| 1.3 µM | CS(=O)(=O)N1CCC(CN(Cc2ccc(Cl)cc2)Cc2ccc([N+](=O)[O-])s2)C1 (racemic) |
| 0.24 µM | CCCCNC(=O)N1CCC(CN(Cc2ccc(Cl)cc2)Cc2ccc([N+](=O)[O-])s2)C1 (racemic) |

System: not listed separately
Assay: Plasma concentration in C57BL/6 mouse at 10 mg/kg, ip measured after 2 hrs by LC-MS/MS analysis
Assay type: ADME, organism-based
Parameters: dose 10 mg/kg, route intraperitoneal
Conditions: not given
Outline: as §1

| concentration at 2 h | SMILES |
| --- | --- |
| 0.54 µM | CS(=O)(=O)N1CCC(CN(Cc2ccc(Cl)cc2)Cc2ccc([N+](=O)[O-])s2)C1 (racemic) |
| 0.53 µM | CCCCNC(=O)N1CCC(CN(Cc2ccc(Cl)cc2)Cc2ccc([N+](=O)[O-])s2)C1 (racemic) |

Biological target: T1, Nuclear receptor subfamily 1 group D member 1 (Homo sapiens) (UniProt P20393)
T1 sequence (whole entry): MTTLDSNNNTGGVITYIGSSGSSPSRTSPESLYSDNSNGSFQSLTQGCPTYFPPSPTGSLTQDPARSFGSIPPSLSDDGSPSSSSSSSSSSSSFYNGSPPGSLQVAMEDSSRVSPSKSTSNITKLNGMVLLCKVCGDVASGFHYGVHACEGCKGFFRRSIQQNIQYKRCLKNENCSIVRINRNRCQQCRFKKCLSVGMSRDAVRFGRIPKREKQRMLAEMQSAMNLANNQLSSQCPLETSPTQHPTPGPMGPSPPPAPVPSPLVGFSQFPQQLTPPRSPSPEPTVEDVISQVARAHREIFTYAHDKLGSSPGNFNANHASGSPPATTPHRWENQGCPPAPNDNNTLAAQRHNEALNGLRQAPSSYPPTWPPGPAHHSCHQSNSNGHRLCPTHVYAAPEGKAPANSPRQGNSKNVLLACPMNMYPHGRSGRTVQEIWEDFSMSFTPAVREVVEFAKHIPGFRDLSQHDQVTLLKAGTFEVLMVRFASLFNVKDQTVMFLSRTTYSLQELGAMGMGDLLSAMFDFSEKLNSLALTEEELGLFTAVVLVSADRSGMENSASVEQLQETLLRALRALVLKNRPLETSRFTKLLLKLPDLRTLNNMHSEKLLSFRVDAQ
Assay: Agonist activity at Rev-Erbalpha expressed in HEK293 cells coexpressing […] promoter assessed as repression of transcription at 10 uM after 24 hrs by dual-Glo luciferase assay relative to control
Assay type: functional, cell-based
Conditions: not given
Outline: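 Cells co-transfected with full-length Rev-erbα expression plasmid plus Bmal1 promoter-luciferase reporter; renilla luciferase for normalization and toxicity check. Average of 2 or more experiments.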

| SMILES | Ratio |
| --- | --- |
| CS(=O)(=O)N1CCC(CN(Cc2ccc(Cl)cc2)Cc2ccc([N+](=O)[O-])s2)C1 (racemic) | 0.3 |
| O=[N+]([O-])c1ccc(CN(Cc2ccc(Cl)cc2)CC2CCN(Cc3ccccc3)C2)s1 (racemic) | 1 |
| N#CCN(Cc1ccc(Cl)cc1)Cc1ccc([N+](=O)[O-])s1 | 0.79 |
| O=[N+]([O-])c1ccc(CN(Cc2ccc(Cl)cc2)CC2CCCCC2)s1 | 0.3 |
| O=[N+]([O-])c1ccc(CN(Cc2ccc(Cl)cc2)Cc2ccc(C(F)(F)F)cc2)s1 | 0.45 |
| CS(=O)(=O)n1ccc(CN(Cc2ccc(Cl)cc2)Cc2ccc([N+](=O)[O-])s2)c1 | 1 |
| O=[N+]([O-])c1ccc(CN(Cc2ccc(Cl)cc2)CC2CCN(S(=O)(=O)Cc3ccccc3)C2)s1 (racemic) | 0.4 |
| O=[N+]([O-])c1ccc(CN(Cc2ccc(Cl)cc2)CC2CCN(S(=O)(=O)c3cccc4ccccc34)C2)s1 (racemic) | 0.45 |
| O=C(Oc1ccccc1)N1CCC(CN(Cc2ccc(Cl)cc2)Cc2ccc([N+](=O)[O-])s2)C1 (racemic) | 0.55 |
| CC(C)(C)OC(=O)N1CCCC(N(Cc2ccc(Cl)cc2)Cc2ccc([N+](=O)[O-])s2)C1 (racemic) | 0.14 |
| Cc1ccc(S(=O)(=O)N2CCC(CN(Cc3ccc(Cl)cc3)Cc3ccc([N+](=O)[O-])s3)C2)cc1 (racemic) | > 1 |
| O=C(Nc1ccc([N+](=O)[O-])cc1)N1CCC(CN(Cc2ccc(Cl)cc2)Cc2ccc([N+](=O)[O-])s2)C1 (racemic) | 0.37 |
| CC(C)(C)OC(=O)CN(Cc1ccc([N+](=O)[O-])cc1)Cc1ccc([N+](=O)[O-])s1 | 0.58 |
| O=C(c1cccc2ccccc12)N(Cc1ccc(Cl)cc1)Cc1ccc([N+](=O)[O-])s1 | 0.4 |
| Cc1ccc(S(=O)(=O)N(Cc2ccc(Cl)cc2)Cc2ccc([N+](=O)[O-])s2)cc1 | 0.5 |
| CN1CCC(CN(Cc2ccc(Cl)cc2)Cc2ccc([N+](=O)[O-])s2)C1 (racemic) | 0.95 |
| CC(=O)N1CCC(CN(Cc2ccc(Cl)cc2)Cc2ccc([N+](=O)[O-])s2)C1 (racemic) | 0.35 |
| Cc1ccc(S(=O)(=O)N(CC(=O)OC(C)(C)C)Cc2ccc([N+](=O)[O-])s2)cc1 | 0.5 |
| O=C(Nc1ccccc1)N1CCC(CN(Cc2ccc(Cl)cc2)Cc2ccc([N+](=O)[O-])s2)C1 (racemic) | 0.33 |
| C=CCOC(=O)N1CCC(CN(Cc2ccc(Cl)cc2)Cc2ccc([N+](=O)[O-])s2)C1 (racemic) | 0.35 |
| O=[N+]([O-])c1ccc(CN(Cc2ccc(Cl)cc2)Cc2ccc3ccccc3c2)s1 | 0.7 |
| CCCCNC(=O)N1CCC(CN(Cc2ccc(Cl)cc2)Cc2ccc([N+](=O)[O-])s2)C1 (racemic) | 0.35 |
| CC(C)(C)OC(=O)N1CCC(N(Cc2ccc(Cl)cc2)Cc2ccc([N+](=O)[O-])s2)CC1 | 0.31 |
| O=[N+]([O-])c1ccc(CN(Cc2ccc(Cl)cc2)CC2COc3ccccc3O2)s1 (racemic) | 0.4 |

The remaining lines, values ahead:

| Ratio | SMILES |
| --- | --- |
| 0.81 | CC(C)(C)OC(=O)CN(Cc1ccncc1)Cc1ccc(Cl)cc1 |
| 0.77 | CC(C)(C)OC(=O)CN(Cc1ccc(F)cc1)Cc1ccc([N+](=O)[O-])s1 |
| 1.2 | CC(C)(C)OC(=O)CNCc1ccc(Cl)cc1 |
| 0.88 | CC(C)(C)OC(=O)CN(Cc1ccc(Cl)cc1)Cc1cnc[nH]1 |
| 0.68 | COc1ccc(CN(CC(=O)OC(C)(C)C)Cc2ccc([N+](=O)[O-])s2)cc1 |
| 0.75 | NC(=O)CN(Cc1ccc(Cl)cc1)Cc1ccc([N+](=O)[O-])s1 |
| 0.48 | CC(C)(C)OC(=O)CN(Cc1ccc([N+](=O)[O-])s1)C(=O)c1cccc2ccccc12 |
| 1.1 | CC(C)(C)OC(=O)CN(Cc1ccccc1)Cc1ccc([N+](=O)[O-])s1 |
| 0.24 | CC(C)(C)OC(=O)N1CCC(N(Cc2ccc(Cl)cc2)Cc2ccc([N+](=O)[O-])s2)C1 (racemic) |
| 0.8 | COC(=O)CN(Cc1ccc(Cl)cc1)Cc1ccc([N+](=O)[O-])s1 |
| 0.6 | CC(C)(C)OC(=O)CN(Cc1ccc([N+](=O)[O-])s1)Cc1cccc2ccccc12 |
| 0.93 | CC(C)(C)OC(=O)CN(Cc1ccc(Cl)cc1)Cc1cccs1 |
| 0.37 | CC(C)(C)OC(=O)CN(Cc1ccc([N+](=O)[O-])s1)S(=O)(=O)c1cccc2ccccc12 |
| 0.85 | O=C(O)CN(Cc1ccc(Cl)cc1)Cc1ccc([N+](=O)[O-])s1 |
| 0.9 | CC(C)(C)OC(=O)N1CCCC(CN(Cc2ccc(Cl)cc2)Cc2ccc([N+](=O)[O-])s2)C1 (racemic) |
| 0.8 | CC(C)(C)OC(=O)N1CCC(CN(Cc2ccc(Cl)cc2)Cc2ccc([N+](=O)[O-])s2)CC1 |
| 0.6 | CC(C)(C)OC(=O)CN(Cc1ccc2ccccc2c1)Cc1ccc([N+](=O)[O-])s1 |
| 1.1 | CC(C)(C)OC(=O)CN(Cc1ccc(Cl)cc1)CC1CCCC1 |
| 0.82 | CC(C)(C)OC(=O)CN(Cc1ccc(Cl)cc1)Cc1nc2ccccc2s1 |
| 0.5 | O=[N+]([O-])c1ccc(CN(Cc2ccc(Cl)cc2)Cc2nc3ccccc3s2)s1 |
| 0.33 | CC(C)(C)OC(=O)N1CCC(CN(Cc2ccc(Cl)cc2)Cc2ccc([N+](=O)[O-])s2)C1 (racemic) |

Biological target: T2, Nuclear receptor subfamily 1 group D member 1 (Homo sapiens, UniProt P20393)
T2 sequence (P20393 whole entry): T1 sequence (whole entry)
Assay: Agonist activity at Rev-Erbalpha expressed in HEK293 cells coexpressing […] promoter assessed as repression of transcription after 24 hrs by dual-Glo luciferase assay
Assay type: functional, cell-based
Conditions: not given
Outline: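 Cells co-transfected with full-length Rev-erbα expression plasmid and Bmal1 promoter-driven luciferase reporter. Renilla luciferase used for normalization and toxicity monitoring. Average of 2 or more experiments.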

| SMILES | EC50 |
| --- | --- |
| CS(=O)(=O)N1CCC(CN(Cc2ccc(Cl)cc2)Cc2ccc([N+](=O)[O-])s2)C1 (racemic) | 0.57 µM |
| N#CCN(Cc1ccc(Cl)cc1)Cc1ccc([N+](=O)[O-])s1 | 2.5 µM |
| O=[N+]([O-])c1ccc(CN(Cc2ccc(Cl)cc2)CC2CCCCC2)s1 | 7.4 µM |
| O=[N+]([O-])c1ccc(CN(Cc2ccc(Cl)cc2)Cc2ccc(C(F)(F)F)cc2)s1 | 5.5 µM |
| O=[N+]([O-])c1ccc(CN(Cc2ccc(Cl)cc2)CC2CCN(S(=O)(=O)Cc3ccccc3)C2)s1 (racemic) | 0.63 µM |
| O=[N+]([O-])c1ccc(CN(Cc2ccc(Cl)cc2)CC2CCN(S(=O)(=O)c3cccc4ccccc34)C2)s1 (racemic) | 0.45 µM |
| O=C(Nc1ccc([N+](=O)[O-])cc1)N1CCC(CN(Cc2ccc(Cl)cc2)Cc2ccc([N+](=O)[O-])s2)C1 (racemic) | 0.4 µM |
| CC(C)(C)OC(=O)CN(Cc1ccc([N+](=O)[O-])cc1)Cc1ccc([N+](=O)[O-])s1 | 2.5 µM |
| O=C(c1cccc2ccccc12)N(Cc1ccc(Cl)cc1)Cc1ccc([N+](=O)[O-])s1 | 2.6 µM |
| Cc1ccc(S(=O)(=O)N(Cc2ccc(Cl)cc2)Cc2ccc([N+](=O)[O-])s2)cc1 | 2.5 µM |
| CC(=O)N1CCC(CN(Cc2ccc(Cl)cc2)Cc2ccc([N+](=O)[O-])s2)C1 (racemic) | 1.6 µM |
| Cc1ccc(S(=O)(=O)N(CC(=O)OC(C)(C)C)Cc2ccc([N+](=O)[O-])s2)cc1 | 3 µM |
| O=C(Nc1ccccc1)N1CCC(CN(Cc2ccc(Cl)cc2)Cc2ccc([N+](=O)[O-])s2)C1 (racemic) | 0.62 µM |
| C=CCOC(=O)N1CCC(CN(Cc2ccc(Cl)cc2)Cc2ccc([N+](=O)[O-])s2)C1 (racemic) | 0.67 µM |
| O=[N+]([O-])c1ccc(CN(Cc2ccc(Cl)cc2)Cc2ccc3ccccc3c2)s1 | 8.8 µM |
| CCCCNC(=O)N1CCC(CN(Cc2ccc(Cl)cc2)Cc2ccc([N+](=O)[O-])s2)C1 (racemic) | 0.67 µM |
| O=[N+]([O-])c1ccc(CN(Cc2ccc(Cl)cc2)CC2COc3ccccc3O2)s1 (racemic) | 7.8 µM |

Next, values leading:

| EC50 | SMILES |
| --- | --- |
| 2 µM | CC(C)(C)OC(=O)CN(Cc1ccc(F)cc1)Cc1ccc([N+](=O)[O-])s1 |
| 2.9 µM | COc1ccc(CN(CC(=O)OC(C)(C)C)Cc2ccc([N+](=O)[O-])s2)cc1 |
| 3 µM | NC(=O)CN(Cc1ccc(Cl)cc1)Cc1ccc([N+](=O)[O-])s1 |
| 2.6 µM | CC(C)(C)OC(=O)CN(Cc1ccc([N+](=O)[O-])s1)C(=O)c1cccc2ccccc12 |
| 1.6 µM | CC(C)(C)OC(=O)N1CCC(N(Cc2ccc(Cl)cc2)Cc2ccc([N+](=O)[O-])s2)C1 (racemic) |
| 3.9 µM | COC(=O)CN(Cc1ccc(Cl)cc1)Cc1ccc([N+](=O)[O-])s1 |
| 2.5 µM | CC(C)(C)OC(=O)CN(Cc1ccc([N+](=O)[O-])s1)Cc1cccc2ccccc12 |
| 0.8 µM | CC(C)(C)OC(=O)CN(Cc1ccc([N+](=O)[O-])s1)S(=O)(=O)c1cccc2ccccc12 |
| 4 µM | O=[N+]([O-])c1ccc(CN(Cc2ccc(Cl)cc2)Cc2nc3ccccc3s2)s1 |
| 1.8 µM | CC(C)(C)OC(=O)N1CCC(CN(Cc2ccc(Cl)cc2)Cc2ccc([N+](=O)[O-])s2)C1 (racemic) |

System: not listed separately
Assay: Drug uptake in C57BL/6 mouse brain at 50 mg/kg, ip measured after 8 hrs by LC-MS/MS analysis
Conditions: not given

| SMILES | concentration at 8 h |
| --- | --- |
| CCOC(=O)N1CCC(CN(Cc2ccc(Cl)cc2)Cc2ccc([N+](=O)[O-])s2)C1 (racemic) [SR9009] | 8.7 µM |

Source: ChEMBL document CHEMBL2057134, “Small molecule tertiary amines as agonists of the nuclear hormone receptor Rev-erbα” (Bioorg Med Chem Lett, 2012)
